Results published in PubChem BioAssay.
Active and inactive are the calls of the source.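 The calls were made as follows, unless noted: active = GFP response below 50% of the DMSO control; inconclusive = fewer than 70 events counted for a yeast strain; inactive = the rest.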

What was measured:
[1] = hit retest on RPL19A-GFP reporter strain – cell-based, S. cerevisiae, flow cytometry, cherry picks, mother/daughter gates, confirmation (AID 2270); conditions: 3 h, at 10 µM, stronger effect = lower value, 100 = same GFP as DMSO wells
[2] = yeast TOR pathway reporter LAP4-GFP change – cell-based, cherry picks, flow cytometry, mother/daughter gates, confirmation (AID 2271;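 active = GFP response above 150% of the DMSO control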;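 also: ratio of sample to DMSO plate mean so 100% equals DMSO level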); conditions: S. cerevisiae LAP4-GFP strain, 3 h, at 10 µM, stronger effect = higher value
Outline: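 Material: Alexa Fluor 633-labelled Saccharomyces cerevisiae GFP-fusion strain, single-plex | Amount: Yeast cells seeded at OD600 of 0.2 | Buffer or medium: SC growth medium | Schedule: 3 h exposure, 30 °C | Measured by: HT flow cytometry, GFP fluorescence channel | Evaluation: % GFP response vs DMSO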

[3] = TOR pathway CIT2 reporter hit retest – S. cerevisiae, GFP fusion, cherry picks, mother/daughter gates, confirmation (AID 2274;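 active = GFP response above 150% of the DMSO level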); conditions: S. cerevisiae CIT2-GFP strain, flow cytometry, 3 h, at 10 µM, stronger effect = higher value
[4] = measured here: daughter cell gate
[5] = measured here: mother cell gate
[6] = measured here: daughter cell gate response
[7] = measured here: mother cell gate response

| SMILES | GFP response vs DMSO [1] | GFP response vs DMSO [1, 4] | GFP response vs DMSO [1, 5] | GFP response relative to DMSO [2] | GFP response relative to DMSO [2, 6] | GFP response relative to DMSO [2, 7] | GFP response, % of DMSO [3] | GFP response, % of DMSO [3, 4] | GFP response, % of DMSO [3, 5] |
| --- | --- | --- | --- | --- | --- | --- | --- | --- | --- |
| Cc1ccc(N2C(=O)NC(=O)/C(=C\c3cn(CC(=O)O)c4ccccc34)C2=O)cc1 | 100% (inactive) | 100% | 101% | 102% (inactive) | 102% | 104% | 96.5% (inactive) | 94.8% | 96.6% |
| O=C1NC(=O)N(CCC2=CCCCC2)C(=O)/C1=C/c1cccs1 | 98.4% (inactive) | 97.9% | 97.6% | 134% (inactive) | 128% | 138% | 91.2% (inactive) | 93.6% | 86.7% |
| O=C1NC(=O)N(CCc2ccc(F)cc2)C(=O)/C1=C/c1cccs1 | 97% (inactive) | 95% | 94.1% | 152% (active) | 142% | 155% | 81% (inactive) | 85.7% | 72.8% |
| CN1C(=O)NC(=O)/C(=C\C=C\c2ccccc2[N+](=O)[O-])C1=O | 102% (inactive) | 90.4% | 93.5% | 107% (inactive) | 103% | 112% | 84.7% (inactive) | 96.8% | 70.8% |
| CN1C(=O)C(=Cc2ccc(Sc3ccccc3)o2)C(=O)N(C)C1=S | 98.2% (inactive) | 94.4% | 91.3% | 126% (inactive) | 114% | 130% | 99.3% (inactive) | 117% | 84% |
| Nc1ccc2ccc3cccc[n+]3c2c1 | 111% (inactive) | 110% | 110% | 181% (active) | 185% | 178% | 199% (active) | 204% | 196% |
| O=C1NC(=S)NC(=O)C1=Cc1ccc2c(c1)CCN2CCCCl | 98.4% (inactive) | 87.8% | 86% | 163% (active) | 110% | 184% | 85.7% (inactive) | 90.2% | 76% |
